This note sets out measurements from ChEMBL document CHEMBL1156818, “Rational design of indoleamine 2,3-dioxygenase inhibitors” (J Med Chem, 2010).

For data set [1], the target named is T1, Indoleamine 2,3-dioxygenase 1 (Homo sapiens, UniProt P14902).
The nature of data set [2]: Cytotoxicity against mouse P815B cells expressing mouse recombinant IDO by MTT assay. In kind it is cell-based. The conditions noted are these: read-out: LD50 (the source's name). Summed up:
(§1)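 Cells (2 × 10⁵/well) incubated 8 h at 37 °C in HBSS with 80 μM L-Trp and compound titrated 0.312–80 μM or 1.56–400 μM. Supernatant was removed; the remaining cells received culture medium (Iscove, 10% FCS, amino acids) plus MTT for 3-4 h at 37 °C.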
On the technique in general: Tetrazolium dyes change colour on reduction, which living cells bring about.

The nature of data set [3]: Cytotoxicity against mouse P815B cells expressing mouse recombinant TDO by MTT assay. Format: cell-based. The conditions noted are these: for CC50: mouse, P815B cells expressing mouse recombinant TDO, read-out: LD50 (the source's name). Summed up:
as §1

Data set [4] concerns the target Tryptophan 2,3-dioxygenase (Mus musculus, UniProt P48776). Nature of the data set: Inhibition of mouse recombinant TDO expressed in mouse P815B cells assessed as blockade of tryptophan degradation by HPLC. Format: cell-based.
Data set [5] concerns the target Indoleamine 2,3-dioxygenase 1 (Mus musculus, UniProt P28776). Nature of the data set: Inhibition of mouse recombinant IDO expressed in mouse P815B cells assessed as blockade of tryptophan degradation by HPLC. In kind it is cell-based.
Data set [6] in a line: (§2) Cytotoxicity against HEK293 cells expressing human recombinant IDO by MTT assay. In kind it is cell-based. The conditions noted are these: human, HEK293 cells expressing human recombinant IDO; read-out: LD50 (the source's name). In short, it runs like this:
as §1

Data set [7] addresses T1, Indoleamine 2,3-dioxygenase 1. Kind of data set: Inhibition of human recombinant IDO expressed in HEK293 cells assessed as blockade of tryptophan degradation by HPLC. In kind it is cell-based.
Data set [8] has as its system HEK293. The description is as §2. The conditions noted are these: Homo sapiens, HEK293. Format: cell-based. Summed up: as §1

Chain of Tryptophan 2,3-dioxygenase (P48776 whole entry): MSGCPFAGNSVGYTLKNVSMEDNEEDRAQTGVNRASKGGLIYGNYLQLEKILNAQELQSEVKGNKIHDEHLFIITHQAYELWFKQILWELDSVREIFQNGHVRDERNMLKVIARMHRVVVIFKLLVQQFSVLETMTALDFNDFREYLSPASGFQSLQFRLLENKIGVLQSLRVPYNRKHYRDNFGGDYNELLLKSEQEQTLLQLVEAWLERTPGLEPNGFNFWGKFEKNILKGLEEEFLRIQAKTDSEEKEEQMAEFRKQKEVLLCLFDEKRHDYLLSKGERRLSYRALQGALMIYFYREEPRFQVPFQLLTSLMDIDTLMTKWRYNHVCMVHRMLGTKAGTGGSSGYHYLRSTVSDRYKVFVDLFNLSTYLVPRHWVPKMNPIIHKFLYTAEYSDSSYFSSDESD
Chain of Indoleamine 2,3-dioxygenase 1 (Mus musculus, UniProt P28776) (P28776 whole entry): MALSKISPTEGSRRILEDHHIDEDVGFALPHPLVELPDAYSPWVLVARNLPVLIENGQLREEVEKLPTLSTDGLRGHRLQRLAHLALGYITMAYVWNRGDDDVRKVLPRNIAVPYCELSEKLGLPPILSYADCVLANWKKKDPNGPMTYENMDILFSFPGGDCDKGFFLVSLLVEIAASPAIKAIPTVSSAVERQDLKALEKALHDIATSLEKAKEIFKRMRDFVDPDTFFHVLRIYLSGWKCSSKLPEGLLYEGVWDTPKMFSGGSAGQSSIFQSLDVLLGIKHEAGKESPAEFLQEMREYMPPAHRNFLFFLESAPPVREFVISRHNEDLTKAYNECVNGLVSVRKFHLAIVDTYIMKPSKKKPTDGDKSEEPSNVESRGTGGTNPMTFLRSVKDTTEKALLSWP
T1 sequence (P14902 whole entry): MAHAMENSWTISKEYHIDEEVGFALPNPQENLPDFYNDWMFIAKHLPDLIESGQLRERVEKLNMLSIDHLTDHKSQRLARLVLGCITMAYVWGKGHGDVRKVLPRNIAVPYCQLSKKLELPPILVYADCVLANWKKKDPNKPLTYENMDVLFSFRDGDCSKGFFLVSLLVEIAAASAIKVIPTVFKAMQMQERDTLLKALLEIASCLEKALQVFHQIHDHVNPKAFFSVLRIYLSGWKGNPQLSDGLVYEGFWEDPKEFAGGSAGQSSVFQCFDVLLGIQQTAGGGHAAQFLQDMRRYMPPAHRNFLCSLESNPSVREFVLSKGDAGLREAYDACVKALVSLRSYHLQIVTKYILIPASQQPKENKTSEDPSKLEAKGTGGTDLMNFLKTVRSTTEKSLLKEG

A word on the IC50: it is the concentration at which inhibition is half-maximal. In the case of `O=C(c1ccccc1)c1cccc(O)c1`, in data set [1] (read-out: IC50), the IC50 was 500 µM.

For `Nc1nc(-c2ccccc2)cs1`, the IC50 in data set [1] (read-out: IC50) was determined as 1000 µM.

On to `c1ccc(-c2cnn[nH]2)cc1`, for which the results for the CC50 in data set [2], in data set [3] and in data set [6] were over 80 µM, over 400 µM and over 400 µM, respectively. In addition, the values for the IC50 in data set [4] and in data set [5] (read-out: IC50) were over 400 µM and 5 µM, respectively.

As for `Oc1ccc(O)c2ccccc12`, the CC50 is 40 µM in data set [2], 10 µM in data set [3] and 40 µM in data set [6]. In data set [4], the IC50 is over 10 µM.

Take `c1cc(-c2cnn[nH]2)ccn1`: the IC50 was 5 µM in data set [1] (read-out: IC50) and “Not Active” in data set [5] (p815b). Further, the CC50 in data set [2] is 200 µM.

Take `CC(C)/N=C1/C=C(C2=C/C(=N\C(C)C)c3ccccc3C2=O)C(=O)c2ccccc21`: the IC50 in data set [7] is 25 µM; in data set [1] (read-out: IC50), 0.45 µM; in data set [4], over 50 µM; in data set [5] (read-out: IC50), over 50 µM. Further, the CC50 stood at 50 µM in data set [2], 100 µM in data set [3] and 50 µM in data set [6].

On to `CCC(CC)/N=C1/C=C(C2=C/C(=N\C(CC)CC)c3ccccc3C2=O)C(=O)c2ccccc21`, for which the IC50 in data set [7] was 50 µM; in data set [1] (read-out: IC50) it was 0.52 µM; in data set [4], over 50 µM; in data set [5] (read-out: IC50), over 200 µM. Besides, the CC50 in data set [2] is 200 µM; in data set [3], 100 µM; in data set [6], over 400 µM.

Regarding `c1cncc(-c2c[nH]nn2)c1`, the IC50 in data set [1] (read-out: IC50) was 680 µM.

Consider `Nc1ccc(O)c2ncccc12`, for which the IC50 came out at 3 µM in data set [1] (read-out: IC50), 5 µM in data set [4] and 1 µM in data set [5] (read-out: IC50). Besides, the CC50 in data set [2] is 2.5 µM; in data set [3] it was 5 µM.

Regarding `Oc1cccc2[nH]c3ccccc3c12`, the IC50 in data set [1] (read-out: IC50) worked out at 400 µM.

Consider `CN1c2ccccc2SC1S` (centres undefined), for which the IC50 entry in data set [1] was “Not Active”.

Take `NC1Nc2ccccc2S1` (centres undefined): the IC50 entry in data set [1] is on record as “Not Active”.

Regarding `OC1Cc2ccccc2N1` (centres undefined), in data set [1], the IC50 entry is listed as “Not Active”.

Turning to `CC(C)(C)Nc1ccc(O)c2ccccc12`, the IC50 in data set [1] (read-out: IC50) is 4 µM; in data set [5] (p815b), “Not Active”. Besides, the CC50 in data set [2] came to 20 µM.

As to `Nc1ccccc1Oc1ccccc1`, the IC50 in data set [1] (read-out: IC50) was over 1000 µM.

On to `Oc1ccc(NCc2ccccc2)c2ccccc12`, for which the IC50 in data set [1] (read-out: IC50) stood at 2.5 µM.

With `NCCNc1ccc(O)c2ccccc12`, in data set [1] (read-out: IC50), the IC50 is 44 µM.

`SC1Nc2ccccc2N1`: in data set [1], the IC50 entry is reported as “Not Active”.

Take `OC1Nc2ccccc2S1` (centres undefined): the IC50 result in data set [1] is given as “Not Active”.

For `N[C@@H](CO)C(=O)Nc1ccc(O)c2ccccc12`, the IC50 in data set [1] (read-out: IC50) is 400 µM.

Regarding `OCCOc1ccc(O)c2ccccc12`, the IC50 in data set [1] (read-out: IC50) is 12.5 µM.

As for `SC1Nc2cc(Cl)ccc2S1` (centres undefined), the IC50 in data set [1] (read-out: IC50) turned out to be 50 µM.

For `SC1Nc2ccccc2S1` (centres undefined), the IC50 in data set [7] was 7 µM; in data set [1] (read-out: IC50), 50 µM; in data set [4] it was over 80 µM; in data set [5] (read-out: IC50), 20 µM. Besides, the CC50 in data set [2] was over 80 µM. Besides, the LD50 in data set [3] (Mus musculus, P815B) is over 80 µM; in data set [8], over 80 µM.

`CNc1ccc(O)c2ccccc12`: in data set [1] (read-out: IC50), the IC50 was 12.5 µM.

For `CN(C)c1ccc(O)c2ccccc12`, the IC50 in data set [1] (read-out: IC50) was found to be 1000 µM.

`NCC(=O)Nc1ccc(O)c2ccccc12`: in data set [1] (read-out: IC50), the IC50 stood at 105 µM.

Take `Sc1nc(-c2ccccc2)cs1`: the CC50 in data set [2], in data set [3] and in data set [6] was over 80 µM throughout. In addition, the IC50 in data set [4] was over 80 µM; in data set [5] (read-out: IC50) it was 20 µM.

Take `Oc1ccc(NC2CCCCC2)c2ccccc12`: the IC50 in data set [1] (read-out: IC50) is 15 µM.

`OC1c2ccccc2-c2ccccc21`: in data set [1] (read-out: IC50), the IC50 was over 1000 µM.

Regarding `O=C1c2ccccc2-c2ccccc21`, the IC50 in data set [1] (read-out: IC50) is over 200 µM.

Turning to `CCNc1ccc(O)c2ncccc12`, the IC50 in data set [1] (read-out: IC50) is 40 µM; in data set [5] (p815b), “Not Active”. Further, in data set [2], the CC50 was determined as 20 µM.

`CC(C)Nc1ccc(O)c2ncccc12`: the values for the IC50 in data set [1] (read-out: IC50) and in data set [5] (p815b) were 15 µM and “Not Active”, respectively. In addition, the CC50 in data set [2] is over 200 µM.

For the compound `CC(C)CNc1ccc(O)c2ccccc12`, in data set [1] (read-out: IC50), the IC50 was 25 µM.

Turning to `C[C@@H](N)C(=O)Nc1ccc(O)c2ccccc12`, in data set [1] (read-out: IC50), the IC50 was 90 µM.

With `CCC(CC)Nc1ccc(O)c2ccccc12`, the IC50 in data set [1] (read-out: IC50) came out at 3.5 µM.

Turning to `CN(C)CSC1Nc2ccccc2S1` (centres undefined), the IC50 in data set [1] (read-out: IC50) was found to be 50 µM.

For the compound `OC1Nc2ccccc2N1`, the IC50 result in data set [1] was “Not Active”.

With `COc1ccc(N)c2ccccc12`, the IC50 in data set [1] (read-out: IC50) was 5.5 µM.

Turning to `CSC1Nc2ccccc2S1` (centres undefined), in data set [1], the IC50 entry is reported as “Not Active”.

With `CCCNc1ccc(O)c2ccccc12`, the IC50 was 4.5 µM in data set [1] (read-out: IC50) and “Not Active” in data set [5] (p815b). Moreover, the CC50 in data set [2] amounted to 20 µM.

For `C[C@H](N)C(=O)Nc1ccc(O)c2ccccc12`, the IC50 in data set [1] (read-out: IC50) amounted to 60 µM.

In the case of `Nc1ccc(Nc2ccccc2)cc1`, in data set [1] (read-out: IC50), the IC50 is 400 µM.

For `Nc1ccc2c(c1)SC(S)N2` (centres undefined), in data set [1], the half-inhibitory concentration (IC50) result was “Not Active”.

Turning to `CN(C)CSc1nc(-c2ccccc2)cs1`, in data set [1] (read-out: IC50), the half-maximal inhibitory concentration (IC50) was over 1000 µM.

`CCN(CC)CCNc1ccc(O)c2ccccc12`: the IC50 in data set [1] (read-out: IC50) turned out to be 3 µM.

On to `CC1=C/C(=N\C(C)C)c2ccccc2C1=O`, for which the IC50 in data set [7] is over 50 µM; in data set [1] (read-out: IC50) it was 0.2 µM; in data set [4], 6.3 µM; in data set [5] (read-out: IC50), 4 µM. Further, the CC50 in data set [2] is 15 µM; in data set [3], 10 µM; in data set [6], 50 µM.

For the compound `NCCCNc1ccc(O)c2ccccc12`, the IC50 in data set [1] (read-out: IC50) came out at 5 µM.

`Nc1ccc(O)c2ccccc12`: the IC50 in data set [1] (read-out: IC50) was 6 µM; in data set [5] (p815b), “Not Active”. In data set [2], the CC50 was 2 µM.

For `O=C(Nc1ccc(O)c2ccccc12)[C@@H]1CCCN1`, the IC50 in data set [1] (read-out: IC50) amounted to 200 µM.

For `CCNc1ccc(O)c2ccccc12`, the CC50 in data set [2] is 400 µM; in data set [3] it was 50 µM; in data set [6], 200 µM. In addition, the IC50 in data set [4] is over 50 µM.

`CC(C)Nc1ccc(O)c2ccccc12`: the IC50 is 12.5 µM in data set [7], 2.5 µM in data set [1] (read-out: IC50), over 15 µM in data set [4] and 30 µM in data set [5] (read-out: IC50). Besides, the CC50 is over 80 µM in data set [2], 15 µM in data set [3] and 100 µM in data set [6].

`Cn1cc(C[C@H](N)C(=O)O)c2ccccc21` [(L)-1-METHYLTRYPTOPHAN]: the CC50 was over 1000 µM in data set [2], over 400 µM in data set [3] and over 400 µM in data set [6]. The IC50 in data set [4] is over 400 µM.

Turning to `O=C(c1ccccc1)c1ccccc1` [BENZOPHENONE], the IC50 in data set [1] (read-out: IC50) stood at 1000 µM.

For `Oc1ccc(Cl)cc1Cc1cc(Cl)ccc1O` [DICHLOROPHEN], the CC50 in data set [2] stood at 0.2 µM. Further, the IC50 entry in data set [5] (p815b) was “Not Active”.

Turning to `Oc1cccc2cccnc12` [OXYQUINOLINE], the IC50 in data set [1] (read-out: IC50) was 750 µM.
